Data set [1] deals with Influenza A virus. As to the kind of experiment: Anti-influenza activity against influenza A virus A/Aichi/2/68 in MDCK cells administered at 100 uM within 1 hrs post infection. In kind it is functional, organism-based. A digest of the protocol:
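MDCK cells were infected with A/Aichi/2/68 (H3N2) under drug-free conditions and then given drug at 100 µM after delays of 0–10 h at 37 °C. The paper describes a one-step growth design at MOI 5 PFU/cell with 1-h drug treatment. Virus yield was measured by plaque titration after 24 h total, as % of 1% DMSO control, mean ± SD of three experiments.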

In data set [2] the test system is Influenza B virus. In words: Antiviral activity against influenza B virus B/Lee at 100 uM. In kind it is functional, organism-based. The gist of the method: (§1)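 PBS-washed confluent MDCK monolayers were inoculated with virus in serum-free MEM and adsorbed for 45 min at room temperature. They were then cultured in agar medium with drug at 100 µM or 1% DMSO as control. Results are percent of control, mean ± SD of three experiments. Drug stocks were in DMSO, final DMSO <1%.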

The test system of data set [3] is Influenza A virus. As to the kind of experiment: Antiviral activity against influenza A virus A/NWS/33 (H1N1) at 100 uM. In kind it is functional, organism-based. The gist of the method: as §1
Data set [4] has as its system Influenza B virus. In words: Antiviral activity against influenza B virus B/Singapore/222/79 at 100 uM. In kind it is functional. The gist of the method: as §1
In data set [5] the test system is Influenza A virus. As to the kind of experiment: Antiviral activity against influenza A virus A/USSR/92/77 (H1N1) at 100 uM. In kind it is functional, organism-based. The gist of the method: as §1
The test system of data set [6] is Influenza A virus. In words: Inhibition of influenza A virus A/Aichi/2/68 virus proliferation in MDCK cells. In kind it is functional, organism-based.
In data set [7] the test system is Influenza A virus. In words: Antiviral activity against influenza virus A virus A/PR/8/34 (H1N1) at 100 uM. In kind it is functional, organism-based. The gist of the method: as §1
In another data set the test system is MDCK. In words: Cytotoxicity against MDCK cells at 100 uM by MTT assay. In kind it is cell-based, Canis lupus familiaris. Conditions: dog. A digest of the protocol: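 Subconfluent MDCK cells (10⁴ cells/well) were exposed for 24 h to compound at 100 or 200 µM in MEM with 2% FBS; control was 1% DMSO. MTT was then added and OD read at 570 nm. Values are mean ± SD of three measurements.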

Data set [8] deals with Influenza A virus. As to the kind of experiment: Inhibition of influenza A virus A/Aichi/2/68 proliferation in MDCK cells at 10 uM relative to control. In kind it is functional. Also on record: scale not given: the % may be the effect or the level left.

Activity calls are given as the source filed them. The calls are words filed in the database; no cut-off is given here.

With `N#C[C@]12CCC3(OCCO3)C3=CO[C@H](Cc4cc(OC(F)(F)F)ccc41)[C@@H]32`, the outcome in the data set on Influenza A virus [1], in the data set on Influenza B virus [2], in the data set on Influenza A virus [3], in the data set on Influenza B virus [4], in the data set on Influenza A virus [5] and in the data set on Influenza A virus [7] was Active. Moreover, the figures for the Activity entry in the data set with Influenza A virus [6], with MDCK and in the data set with Influenza A virus [8] were “Dose-dependent effect”, “Not Active” and 30%, respectively.
For `CC(C)C(Oc1ccc2c(c1)C[C@H]1OC=C3[C@H]1[C@@]2(C#N)CCCC31OCCO1)(C(C)C)C(C)C`, the result in the data set on Influenza B virus [2], with Influenza A virus [3], with Influenza B virus [4], in the data set with Influenza A virus [5] and in the data set with Influenza A virus [7] was Active. The figures for the Activity entry with Influenza A virus [6], in the data set on MDCK and in the data set with Influenza A virus [8] were “Dose-dependent effect”, “Not Active” and 30%, respectively.

For the origin of these results see ChEMBL document CHEMBL1144493, “Synthesis and biological evaluation of dihydrofuran-fused perhydrophenanthrenes as a new anti-influenza agent having novel structural characteristic” (Bioorg Med Chem, 2007).
